{"source": "paper PMC10353488", "about": "(Journal of medicinal chemistry, 2020)", "key": {"[1]": {"tested_on": "C. trachomatis serovar L2", "assay": "Inclusion forming units", "type": "cell-based, Chlamydia trachomatis", "details": "50 μg/mL, added 8 h after infection, 24 h"}, "[2]": {"assay": "Metabolic stability in human liver microsomes", "type": "in vitro ADME", "details": "human liver microsomes with NADPH"}, "E. coli K12": {"tested_on": "E. coli K12", "assay": "Broth microdilution antibacterial assay, E. coli K12", "type": "cell-based, Escherichia coli", "details": "concentrations up to 256 μg/mL"}, "[3]": {"tested_on": "human keratinocyte (HaCaT) cells", "assay": "Cytotoxicity assay", "type": "cell-based", "details": "50 μg/mL, 24 h"}, "S. aureus JE2": {"tested_on": "S. aureus JE2", "assay": "Broth microdilution antibacterial assay, S. aureus JE2", "type": "cell-based, Staphylococcus aureus", "details": "concentrations up to 256 μg/mL"}, "Chlamydia": {"tested_on": "Chlamydia", "details": "cited from earlier work"}, "H. influenzae": {"tested_on": "H. influenzae", "details": "cited from earlier work"}, "[4]": {"details": "cited from earlier work"}, "C. trachomatis": {"tested_on": "C. trachomatis", "details": "cited from earlier work"}, "N. meningitidis": {"tested_on": "N. meningitidis", "details": "cited from earlier work"}, "ClpP": {"tested_on": "ClpP", "assay": "In vitro casein degradation assay without AAA+ chaperone", "type": "biochemical", "details": "FITC-casein 20 μM, 32°C, 3 h"}, "[5]": {"target": "recombinant ClpP1 and ClpP2 from C. trachomatis L2 (Chlamydia trachomatis serovar D, UniProt O84712+P38002)", "assay": "In vitro casein degradation assay, chlamydial ClpP1/ClpP2", "type": "biochemical", "details": "6 μM ClpP1 and ClpP2", "how_it_was_run": "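C-terminal His6-tagged C. trachomatis L2 ClpP1 and ClpP2 (6 μM each) were purified from clpAPX-null E. coli and used without AAA+ chaperone. Enzyme was preincubated with compound or DMSO for 30 min at 32 °C in HEPES pH 7.6/KCl/MgCl2/DTT/glycerol buffer, then 20 μM FITC-casein was added. Fluorescence (ex 490/em 525 nm) was read every 3 min for 3 h. Unlabeled casein digests were run on SDS-PAGE. ≥3 runs, ≥2 protein preparations.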"}, "human ClpP": {"target": "human ClpP (Homo sapiens, UniProt Q16740)", "sequence (Q16740 57-277)": "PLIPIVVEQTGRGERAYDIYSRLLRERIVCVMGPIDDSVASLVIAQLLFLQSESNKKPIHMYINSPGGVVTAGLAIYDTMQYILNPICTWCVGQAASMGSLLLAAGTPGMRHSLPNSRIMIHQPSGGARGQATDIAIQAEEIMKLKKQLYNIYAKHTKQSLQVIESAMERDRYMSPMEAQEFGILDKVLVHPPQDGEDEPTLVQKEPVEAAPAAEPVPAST", "assay": "In vitro casein degradation assay, human ClpP", "type": "biochemical", "details": "1 μM ClpP", "how_it_was_run": "(§1)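 Human or mouse ClpP ORF minus the mitochondrial localization signal was codon-optimised, C-terminally His6-tagged, and expressed and purified from clpAPX-null E. coli. 1 μM enzyme, without AAA+ chaperone, was preincubated 30 min at 32 °C with compound or DMSO in 25 mM HEPES pH 7.6 buffer before adding 20 μM FITC-casein. Fluorescence (ex 490/em 525 nm) was read every 3 min over 3 h. ≥3 runs, ≥2 protein preparations.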"}, "mouse ClpP": {"target": "mouse ClpP (Mus musculus, UniProt O88696)", "sequence (O88696 53-272)": "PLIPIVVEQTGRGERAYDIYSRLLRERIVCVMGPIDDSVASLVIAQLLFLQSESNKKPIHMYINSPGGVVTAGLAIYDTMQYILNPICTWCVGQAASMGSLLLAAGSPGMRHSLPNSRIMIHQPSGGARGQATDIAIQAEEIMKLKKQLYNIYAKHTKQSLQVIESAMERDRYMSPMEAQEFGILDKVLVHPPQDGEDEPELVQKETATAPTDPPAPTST", "assay": "In vitro casein degradation assay, mouse ClpP", "type": "biochemical", "details": "1 μM ClpP", "how_it_was_run": "as §1"}, "[6]": {"tested_on": "epithelial cervix adenocarcinoma (HeLa 229) cells", "assay": "Cytotoxicity assay", "type": "cell-based, human", "details": "50 μg/mL, 24 h"}, "D. melanogaster": {"tested_on": "D. melanogaster", "assay": "Toxicity", "type": "in vivo, Drosophila melanogaster", "details": "0.25, 0.5, and 1.0 mM", "how_it_was_run": "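Eggs from two different crosses collected for 8 hours in culture flasks on solid agar base (5% w/v) topped with live baker's yeast plus sugar.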"}}}
{"compound": "1-(4-(3,4-dichlorophenyl)piperazin-1-yl)-2-((5-(trifluoromethyl)pyridin-2-yl)sulfonyl) propan-1-one [Compound 37]", "values": [{"measurement": "impact on chlamydiae (infectious progeny, IFU)", "setting": "[1]", "value": "remarkable impact"}, {"measurement": "CL(int) Mean", "setting": "[2]", "value": "111.96 uL/(min*mg protein)"}, {"measurement": "CL(int,H) Mean", "setting": "[2]", "value": "873.80 mL/(min*kg bodywgt.)"}, {"measurement": "T1/2 Mean", "setting": "[2]", "value": 6.25, "unit": "min"}, {"measurement": "bacterial death", "setting": "E. coli K12", "value": "bacterial death was not observed"}, {"measurement": "toxicity towards HaCaT cells", "setting": "[3]", "value": "more tolerated"}, {"measurement": "bacterial death", "setting": "S. aureus JE2", "value": "bacterial death was not observed"}]}
{"compound": "2-bromoethylamine [Compound 21]", "values": [{"measurement": "bacterial death", "setting": "E. coli K12", "value": "bacterial death was not observed"}, {"measurement": "bacterial death", "setting": "S. aureus JE2", "value": "bacterial death was not observed"}]}
{"compound": "CC[C@H]1OC(=O)[C@H](C)[C@@H](O[C@H]2C[C@@](C)(OC)[C@@H](O)[C@H](C)O2)[C@H](C)[C@@H](O[C@@H]2O[C@H](C)C[C@H](N(C)C)[C@H]2O)[C@](C)(O)C[C@@H](C)CN(C)[C@H](C)[C@@H](O)[C@]1(C)O", "note": "[Azithromycin]", "values": [{"measurement": "minimal chlamydicidal concentrations (MCCs)", "setting": "Chlamydia", "value": 4, "unit": "µg/mL"}]}
{"compound": "CC(C)(C(=O)NCCSc1ccccc1Cl)S(=O)(=O)c1ccc(C(F)(F)F)cn1", "note": "[Compound 1]", "values": [{"measurement": "antibacterial activity against H. influenzae", "setting": "H. influenzae", "value": 32, "unit": "µg/mL"}, {"measurement": "fold less potent than ADEP1", "setting": "[4]", "value": "10-20 fold"}, {"measurement": "formation of infectious EBs", "setting": "C. trachomatis", "value": "drastic decrease"}, {"measurement": "antibacterial activity against N. meningitidis", "setting": "N. meningitidis", "value": 64, "unit": "µg/mL"}]}
{"compound": "CC(C)(C(=O)NCCCc1ccccc1)S(=O)(=O)c1ccccc1", "note": "[Compound 9, 2-Methyl-N-(3-Phenylpropyl)-2-(phenylsulfonyl)propanamide]", "values": [{"measurement": "ClpP-dependent casein degradation in the absence of a chaperone", "setting": "ClpP", "value": "little or no degradation"}, {"measurement": "activation of chlamydial ClpP1, ClpP2 or the ClpP1/2 dimer", "setting": "[5]", "value": "some residual decomposition"}]}
{"compound": "CC(C)(C(=O)NCCCc1ccccc1)S(=O)(=O)c1ccc(C(F)(F)F)cc1", "note": "[Compound 11, 2-Methyl-N-(3-Phenylpropyl)-2-((4-(trifluoromethyl)phenyl)sulfonyl)propanamide]", "values": [{"measurement": "impact on chlamydiae (infectious progeny, IFU)", "setting": "[1]", "value": "remarkable impact"}, {"measurement": "activation of human ClpP", "setting": "human ClpP", "value": "activated"}, {"measurement": "CL(int,H) Mean", "setting": "[2]", "value": "890.58 mL/(min*kg bodywgt.)"}, {"measurement": "activation of mouse ClpP", "setting": "mouse ClpP", "value": "activated"}, {"measurement": "bacterial death", "setting": "E. coli K12", "value": "bacterial death was not observed"}, {"measurement": "ClpP-dependent casein degradation in the absence of a chaperone", "setting": "ClpP", "value": "enabled some species of ClpP to degrade casein"}, {"measurement": "toxicity towards HeLa 229 cells", "setting": "[6]", "value": "presented toxicity"}, {"measurement": "toxicity towards HaCaT cells", "setting": "[3]", "value": "presented toxicity"}, {"measurement": "bacterial death", "setting": "S. aureus JE2", "value": "bacterial death was not observed"}, {"measurement": "activation of chlamydial ClpP1, ClpP2 or the ClpP1/2 dimer", "setting": "[5]", "value": "some residual decomposition"}, {"measurement": "toxicity against D. melanogaster (survival rate)", "setting": "D. melanogaster", "value": "did not show toxicity"}]}
{"compound": "CC(C)(C(=O)NCCSc1ccccc1Cl)S(=O)(=O)c1ccccc1", "note": "[Compound 16, N-(2-((2-chlorophenyl)thio)ethyl)-2-methyl-2-(phenylsulfonyl)propanamide]", "values": [{"measurement": "ClpP-dependent casein degradation in the absence of a chaperone", "setting": "ClpP", "value": "little or no degradation"}]}
{"compound": "CC(C)(C(=O)NCCSc1ccc(Cl)cc1)S(=O)(=O)c1ccccc1", "note": "[Compound 17, N-(2-((4-Chlorophenyl)thio)ethyl)-2-methyl-2-(phenylsulfonyl)propanamide]", "values": [{"measurement": "ClpP-dependent casein degradation in the absence of a chaperone", "setting": "ClpP", "value": "little or no degradation"}]}
{"compound": "CC(C)(C(=O)NCCSc1ccc(Cl)cc1)S(=O)(=O)c1ccc(C(F)(F)F)cn1", "note": "[Compound 20]", "values": [{"measurement": "toxicity against D. melanogaster (survival rate)", "setting": "D. melanogaster", "value": "did not show toxicity"}]}
{"compound": "CC(C)(C(=O)NCCOc1ccccc1)S(=O)(=O)c1ccc(C(F)(F)F)cc1", "note": "[Compound 24, 2-Methyl-N-(2-Phenoxyethyl)-2-))4-(trifluoromethyl)phenyl(sulfonyl(propenamide]", "values": [{"measurement": "impact on chlamydiae (infectious progeny, IFU)", "setting": "[1]", "value": "remarkable impact"}, {"measurement": "CL(int,H) Mean", "setting": "[2]", "value": "1840.91 mL/(min*kg bodywgt.)"}, {"measurement": "toxicity towards HaCaT cells", "setting": "[3]", "value": "more tolerated"}, {"measurement": "toxicity against D. melanogaster (survival rate)", "setting": "D. melanogaster", "value": "did not show toxicity"}]}
{"compound": "CC(C)(C(=O)NCCOc1ccccc1)S(=O)(=O)c1ccc(C(F)(F)F)cn1", "note": "[Compound 25, 2-Methyl-N-(2-Phenoxyethyl)-2-))5-(trifluoromethyl)pyridin-2-yl(sulfonyl(propenamide]", "values": [{"measurement": "impact on chlamydiae (infectious progeny, IFU)", "setting": "[1]", "value": "remarkable impact"}, {"measurement": "CL(int,H) Mean", "setting": "[2]", "value": "1461.60 mL/(min*kg bodywgt.)"}, {"measurement": "bacterial death", "setting": "E. coli K12", "value": "bacterial death was not observed"}, {"measurement": "bacterial death", "setting": "S. aureus JE2", "value": "bacterial death was not observed"}]}
{"compound": "CC(C)(C(=O)NCCOc1ccccc1Cl)S(=O)(=O)c1ccccc1", "note": "[Compound 26, N-(2-(2-Chlorophenoxy)ethyl)-2-methyl-2-(Phenylsulfonyl)propanamide]", "values": [{"measurement": "toxicity against D. melanogaster (survival rate)", "setting": "D. melanogaster", "value": "did not show toxicity"}]}
{"compound": "CC(C)(C(=O)NCCOc1ccccc1Cl)S(=O)(=O)c1ccc(C(F)(F)F)cn1", "note": "[Compound 28, N-(2-(2-Chlorophenoxy)ethyl)-2-methyl-2-((5-(trifluoromethyl)pyridin-2-yl)sulfonyl) propanamide]", "values": [{"measurement": "bacterial death", "setting": "E. coli K12", "value": "bacterial death was not observed"}, {"measurement": "bacterial death", "setting": "S. aureus JE2", "value": "bacterial death was not observed"}]}
{"compound": "Cc1ccccc1N1CCN(C(=O)C(C)(C)S(=O)(=O)c2ccc(C(F)(F)F)cn2)CC1", "note": "[Compound 35, 2-methyl-1-(4-(o-tolyl)piperazin-1-yl)-2-((5-(trifluoromethyl)pyridin-2-yl)sulfonyl)propan-1-one]", "values": [{"measurement": "impact on chlamydiae (infectious progeny, IFU)", "setting": "[1]", "value": "remarkable impact"}, {"measurement": "bacterial death", "setting": "E. coli K12", "value": "bacterial death was not observed"}, {"measurement": "bacterial death", "setting": "S. aureus JE2", "value": "bacterial death was not observed"}]}
{"compound": "CC(C)(C(=O)N1CCN(Cc2cccc(Cl)c2)CC1)S(=O)(=O)c1ccc(C(F)(F)F)cn1", "note": "[Compound 41, 2-methyl-1-(4-(3-chlorobenzyl)piperazin-1-yl)-2-((5-(trifluoromethyl)pyridin-2-yl)sulfonyl) propan-1-one]", "values": [{"measurement": "impact on chlamydiae (infectious progeny, IFU)", "setting": "[1]", "value": "remarkable impact"}, {"measurement": "toxicity against D. melanogaster (survival rate)", "setting": "D. melanogaster", "value": "did not show toxicity"}]}
{"compound": "Cc1ccc(CN2CCN(C(=O)C(C)(C)S(=O)(=O)c3ccc(C(F)(F)F)cn3)CC2)cc1", "note": "[Compound 42, 2-methyl-1-(4-(4-methylbenzyl)piperazin-1-yl)-2-((5-(trifluoromethyl)pyridin-2-yl)sulfonyl) propan-1-one]", "values": [{"measurement": "bacterial death", "setting": "E. coli K12", "value": "bacterial death was not observed"}, {"measurement": "toxicity towards HaCaT cells", "setting": "[3]", "value": "more tolerated"}, {"measurement": "bacterial death", "setting": "S. aureus JE2", "value": "bacterial death was not observed"}]}
{"compound": "C[C@H]1c2cccc(O)c2C(=O)C2=C(O)[C@]3(O)C(=O)C(C(N)=O)=C(O)[C@@H](N(C)C)[C@@H]3[C@@H](O)[C@@H]21.O", "note": "[Doxycycline]", "values": [{"measurement": "minimal chlamydicidal concentrations (MCCs)", "setting": "Chlamydia", "value": 1, "unit": "µg/mL"}]}
